Source: ChEMBL document CHEMBL4184297, “Discovery and validation of 2-styryl substituted benzoxazin-4-ones as a novel scaffold for rhomboid protease inhibitors” (Bioorg Med Chem Lett, 2018)
Numbering of substitutions follows the chain as printed. pIC50: −log10 of the molar value. The source made the active and inactive calls. No cut-off for these calls is given here.

What was measured:
Escherichia coli [1] = assay: Inhibition of recombinant Escherichia coli N-terminal His-tagged rhomboid protease GlpG expressed in Escherichia coli C43(DE3) cells at 250 uM using gurken as substrate preincubated for 30 mins followed by substrate addition measured after 90 mins by SDS-PAGE analysis
Escherichia coli [2] = assay: (§1) Reversible inhibition of recombinant Escherichia coli N-terminal His-tagged rhomboid protease GlpG expressed in Escherichia coli C43(DE3) cells assessed as recovery of enzyme activity at 50 uM using KSp76 as substrate preincubated for 1 hr followed by substrate addition measured over 120 mins by rapid dilution based fluorescence assay
Method in brief: (§2)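 Rapid-dilution recovery. Inhibitor preincubated 1 h with 0.4 µM GlpG in 20 mM HEPES-NaOH pH 7.4, 150 mM NaCl, 0.05% DDM, then diluted 100-fold into buffer with 10 µM KSp76. Fluorescence (ex 553/em 583) monitored continuously for 120 min.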

[3] = biological target: T1, Neutrophil elastase (Homo sapiens) (UniProt P08246); assay: Inhibition of human neutrophil elastase at 10 uM using N-Methoxysuccinyl-Ala-Ala-Pro-Val-p-nitroanilid as substrate preincubated for 20 mins followed by substrate addition measured at 1 min time interval for 5 mins by fluorescence assay
T1 sequence (whole entry): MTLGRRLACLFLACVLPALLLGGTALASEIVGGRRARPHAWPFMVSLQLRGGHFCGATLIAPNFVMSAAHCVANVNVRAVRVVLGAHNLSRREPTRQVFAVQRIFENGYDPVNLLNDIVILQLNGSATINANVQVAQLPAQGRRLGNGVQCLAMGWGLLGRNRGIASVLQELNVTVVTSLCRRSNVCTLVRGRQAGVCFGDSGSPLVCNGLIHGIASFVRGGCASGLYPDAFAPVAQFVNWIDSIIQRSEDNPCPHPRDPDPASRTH

[4] = tested on: T2, Rhomboid protease GlpG (Escherichia coli (strain K12)), P09391 [H254A]; assay: Binding affinity to recombinant Escherichia coli rhomboid protease GlpG H254A mutant expressed in Escherichia coli C43(DE3) cells by electrospray mass spectrometric analysis
T2 sequence (whole entry): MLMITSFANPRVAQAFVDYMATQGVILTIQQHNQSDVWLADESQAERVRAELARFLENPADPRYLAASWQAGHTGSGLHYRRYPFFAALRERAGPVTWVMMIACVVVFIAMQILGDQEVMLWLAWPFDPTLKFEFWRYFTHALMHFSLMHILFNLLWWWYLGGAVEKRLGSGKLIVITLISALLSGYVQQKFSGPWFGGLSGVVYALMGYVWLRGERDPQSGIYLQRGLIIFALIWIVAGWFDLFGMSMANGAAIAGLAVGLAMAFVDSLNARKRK
Method in brief: (§3)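 GlpG (wild type or rhomboid mutants) expressed in E. coli C43(DE3) and purified, then reacted in vitro with compound or vehicle. Covalent adduct detected by electrospray mass spectrometry as an added peak with the expected mass shift over free enzyme. Two independent experiments.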

[5] = biological target: T3, Cathepsin G (Homo sapiens) (UniProt P08311); assay: Inhibition of human neutrophil cathepsin G at 10 uM using N-Succinyl-Ala-Ala-Pro-Phe-p-nitroanilide as substrate preincubated for 30 mins followed by substrate addition measured at 1 min time interval for 5 mins by fluorescence assay; details: in the assay text read “absorbance assay” for “fluorescence assay”
T3 sequence (whole entry): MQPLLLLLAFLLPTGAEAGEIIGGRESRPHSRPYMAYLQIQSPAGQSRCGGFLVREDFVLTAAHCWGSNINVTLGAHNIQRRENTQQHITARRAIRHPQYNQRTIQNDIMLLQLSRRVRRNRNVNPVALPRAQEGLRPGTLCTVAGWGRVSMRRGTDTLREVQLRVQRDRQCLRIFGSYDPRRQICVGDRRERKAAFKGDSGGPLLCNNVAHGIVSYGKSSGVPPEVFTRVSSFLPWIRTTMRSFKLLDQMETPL
Method in brief: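 Compound or DMSO preincubated with 200 nM human neutrophil cathepsin G for 30 min at 37°C in 100 mM HEPES, 500 mM NaCl, pH 7.4. Started with Suc-AAPF-pNA (2 mM stock). Absorbance at 410 nm read every 1 min for 5 min. Initial slope gives velocity; % activity relative to DMSO.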

[6] = Inhibition of recombinant Escherichia coli N-terminal His-tagged rhomboid protease GlpG expressed in Escherichia coli C43(DE3) cells using KSp76 as substrate incubated for 1 hr followed by substrate addition by fluorescence assay
Method in brief: (§4)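 Started with 10 µM quenched fluorogenic peptide (KSp35 or KSp76). Fluorescence normalized to DMSO and plotted against log concentration; apparent IC50 from nonlinear regression.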

[7] = biological target: T4, Rhomboid protease GlpG (Escherichia coli (strain K12)) (UniProt P09391); assay: Binding affinity to recombinant Escherichia coli rhomboid protease GlpG His150 mutant expressed in Escherichia coli C43(DE3) cells by electrospray mass spectrometric analysis; method in brief: as §3
T4 sequence (whole entry): T2 sequence (whole entry) with A254H

Bos taurus = species: Bos taurus; assay: Inhibition of bovine pancreas trypsin at 10 uM using Z-Gly-Gly-Argaminomethylcoumarin as substrate preincubated for 30 mins followed by substrate addition measured at 1 min time interval for 5 mins by fluorescence assay
Method in brief: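 Compound or DMSO preincubated with 10 nM bovine pancreatic trypsin in PBS for 30 min at 30°C. Started with Z-Gly-Gly-Arg-AMC (1 mM stock). AMC fluorescence (ex 340/em 440) read every 1 min for 5 min. Initial slope gives velocity; % activity = V inhibitor/V DMSO × 100.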

Escherichia coli [8] = assay: Binding affinity to wild type recombinant Escherichia coli rhomboid protease GlpG expressed in Escherichia coli C43(DE3) cells by electrospray mass spectrometric analysis; method in brief: as §3
[9] = biological target: Chymotrypsinogen A (Bos taurus) (UniProt P00766); assay: Inhibition of bovine alpha-chymotrypsin at 250 uM using N-Succinyl-Ala-AlaPro-Phe-p-nitroanilide as substrate incubated for 30 mins followed by substrate addition measured over 5 mins by spectroscopic method
[10] = tested on: T5, Rhomboid protease GlpG (Escherichia coli (strain K12)), P09391 [S201T]; assay: Binding affinity to recombinant Escherichia coli rhomboid protease GlpG S201T mutant expressed in Escherichia coli C43(DE3) cells by electrospray mass spectrometric analysis; method in brief: as §3
T5 sequence (whole entry): T2 sequence (whole entry) with S201T, A254H

[11] = Inhibition of recombinant Escherichia coli N-terminal His-tagged rhomboid protease GlpG expressed in Escherichia coli C43(DE3) cells using KSp53 as substrate incubated for 1 hr followed by substrate addition by fluorescence assay; details: in the assay text read “KSp35” for “KSp53”; method in brief: as §4
Escherichia coli [12] = assay: as §1, with “1” for “50”; method in brief: as §2
Chymotrypsinogen A = Chymotrypsinogen A (Bos taurus, UniProt P00766); assay: Inhibition of bovine pancreas alpha-chymotrypsin using KSp21 as substrate preincubated for 30 mins followed by substrate addition measured after 50 to 60 mins by fluorescence assay
Escherichia coli [13] = assay: as §1, with “10” for “50”; method in brief: as §2

In the case of O=c1oc(-c2ccccc2)nc2ccccc12, the inhibition (Escherichia coli [1]) was “inactive”.
With O=c1oc(/C=C/c2ccccc2Cl)nc2ccccc12 the inhibition (Escherichia coli [2]) was “Active”, the inhibition (Escherichia coli [1]) was “Active” and the inhibition [3] was “inactive”. The Activity [4] was “inactive”, the inhibition [5] was “Active” and the pIC50 [6] was 5.36. For the same molecule, the Activity [7] was “Active”, the inhibition (Bos taurus) was “inactive” and the Activity (Escherichia coli [8]) was “Active”. For the same molecule, the inhibition [9] was “inactive” and the Activity [10] was “inactive”.
With O=c1oc(-c2ccc(F)cc2)nc2ccccc12 the inhibition (Escherichia coli [1]) was “inactive”.
With O=c1oc(-c2ccco2)nc2ccccc12 the inhibition (Escherichia coli [1]) was “inactive”.
With CCC(=O)Oc1c(/C=C/c2nc3ccccc3c(=O)o2)cccc1OC the inhibition (Escherichia coli [1]) was “inactive”.
For O=c1oc(-c2cccc(F)c2)nc2ccccc12, the inhibition (Escherichia coli [1]) was “inactive”.
In the case of COc1ccc(/C=C/c2nc3ccccc3c(=O)o2)cc1, the inhibition (Escherichia coli [1]) was “Active”, the inhibition [3] was “inactive” and the pIC50 [11] was 4.32. The inhibition [5] was “inactive” and the inhibition (Bos taurus) was “inactive”.
With O=c1oc(/C=C/c2ccccc2)nc2ccccc12 the inhibition (Escherichia coli [1]) was “Active”, the inhibition [3] was “inactive” and the pIC50 [11] was 5.43. For the same molecule, the inhibition [5] was “Active”, the inhibition (Bos taurus) was “inactive” and the Activity (Escherichia coli [8]) was “Active”. The inhibition [9] was “inactive”.
In the case of O=C1CC(c2ccccc2)N1C(=O)Oc1ccccc1 (configuration not stated), the inhibition (Escherichia coli [12]) was “Active”.
For O=c1oc(/C=C/c2ccc(F)c(F)c2)nc2ccccc12, the inhibition (Escherichia coli [1]) was “inactive”.
With COc1ccc(-c2nc3ccccc3c(=O)o2)cc1 the inhibition (Escherichia coli [1]) was “inactive”.
With O=c1oc(Cl)c(Cl)c2ccccc12 the pIC50 (Chymotrypsinogen A) was 5.46, the inhibition [3] was “Active” and the inhibition (Bos taurus) was “Active”.
With O=c1oc(-c2ccccc2F)nc2ccccc12 the inhibition (Escherichia coli [1]) was “inactive”.
In the case of COc1oc(=O)c2cc(N)ccc2c1Cl, the inhibition (Escherichia coli [13]) was “inactive”.
For O=c1oc(-c2cccc(Br)c2)nc2ccccc12, the inhibition (Escherichia coli [1]) was “inactive”.
